Consider 32 molecules from the M2OR odorant receptor database.

The first assay deals with T1, UniProt Q8VGM2.
T1 sequence (whole entry): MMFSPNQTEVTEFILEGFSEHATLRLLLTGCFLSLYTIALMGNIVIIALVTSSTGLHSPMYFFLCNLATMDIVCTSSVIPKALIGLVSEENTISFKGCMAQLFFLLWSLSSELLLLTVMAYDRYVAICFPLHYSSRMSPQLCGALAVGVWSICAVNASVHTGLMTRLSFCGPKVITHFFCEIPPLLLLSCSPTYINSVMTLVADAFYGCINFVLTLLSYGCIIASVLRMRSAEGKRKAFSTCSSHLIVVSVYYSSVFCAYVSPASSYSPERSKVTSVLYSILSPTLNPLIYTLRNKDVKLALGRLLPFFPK
The settings on record: stereoisomer not certain. Summed up:
(§1)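 Assay methods differ from source to source, frequently being transient luciferase assays in mammalian cell lines. For each receptor–molecule pair, the label responsive (active) applies when the original authors judged the measured signal statistically different from baseline, and non-responsive (inactive) applies otherwise.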
For the molecule `CCCCCCCCC(=O)O`, the “odorant receptor agonist call” value was “inactive”.
Turning to `CCCCC(=O)O`, the “odorant receptor agonist call” value is “inactive”.
Same read-out and setting: in the case of `CC(C)=CCCC(C)CCO` (centres undefined) it was “inactive”; in that of `CCCCCCCCCO`, “inactive”.
The same measure, in the same setting: the result for `CCCCCCCC(C)=O` reads “inactive”.
Regarding `O=C1Cc2ccccc2O1`, the “odorant receptor agonist call” value is “inactive”.
On to `CCCC(=O)C(C)=O`, for which the “odorant receptor agonist call” value was “inactive”.
Same read-out and setting: in the case of `CC(=O)OCC=C(C)C` it was “inactive”.
Still for that read-out and setting: in the case of `CCCCCC=O` it was “inactive”; in that of `CC(=O)Oc1ccccc1`, “inactive”; in that of `COc1cc(C(=O)O)ccc1O`, “inactive”.
On the same count and under the same terms, in the case of `CCCCCC(=O)CC` it was “inactive”; in that of `CCCCCCCCCS`, “inactive”; in that of `CCCCCCO`, “inactive”.
Consider `CCOC(=O)C(C)C`, for which the “odorant receptor agonist call” value was “inactive”.
Same read-out and setting: in the case of `c1ccccc1` it was “inactive”; in that of `CCCCCCOC(C)=O`, “inactive”; in that of `CCC(=O)O`, “inactive”.
Same read-out and setting: in the case of `CCCCCCCCS` it was “inactive”; in that of `C=C(C)C1CCC(C)C(=O)C1` (centres undefined), “inactive”.
The same measure, in the same setting: the result for `O=C(c1ccccc1)c1ccccc1` reads “inactive”.
Take `CCCCC(=O)CC`: the “odorant receptor agonist call” value was “inactive”.
On the same count and under the same terms, in the case of `CCCCC(C)=O` it was “inactive”; in that of `CCCCCCCCCC(=O)[O-].[H+]`, “inactive”.
The same measure, in the same setting: in the case of `CCCCOC=O` it was “inactive”.
As for `CCCCCCCCCCO`, the “odorant receptor agonist call” value was “inactive”.
Still for that read-out and setting: the result for `CCCCCCCCO` reads “inactive”.
For the molecule `CCCCCC1=C(C)CCC1=O`, the “odorant receptor agonist call” value is “inactive”.
Consider `C=CCOC(=O)CCCCCC`, for which the “odorant receptor agonist call” value is “inactive”.
On the same count and under the same terms, the result for `CCCCCCCO` reads “inactive”; that for `CC(C)=CCCC(C)=CCO`, “inactive”; that for `CCC(=O)C(=O)CC`, “inactive”.

The target of another assay is T2, UniProt Q8VGP6.
T2 sequence (whole entry): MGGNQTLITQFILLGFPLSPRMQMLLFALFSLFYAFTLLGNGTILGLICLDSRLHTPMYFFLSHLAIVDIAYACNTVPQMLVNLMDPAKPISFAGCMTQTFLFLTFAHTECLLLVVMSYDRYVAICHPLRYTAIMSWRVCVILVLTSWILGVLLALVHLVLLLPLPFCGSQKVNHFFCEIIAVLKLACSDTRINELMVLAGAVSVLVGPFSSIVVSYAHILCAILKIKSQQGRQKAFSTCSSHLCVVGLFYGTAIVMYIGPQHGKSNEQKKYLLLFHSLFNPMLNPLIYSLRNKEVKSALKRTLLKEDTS
The settings on record: stereoisomer not certain. The procedure, abridged:
as §1
On to `CCCCCCCCC(=O)O`, for which the “odorant receptor agonist call” value was “inactive”.
On the same count and under the same terms, in the case of `CCCCC(=O)O` it was “inactive”; in that of `CC(C)=CCCC(C)CCO` (centres undefined), “inactive”; in that of `CCCCCCCCCO`, “active”.
The same measure, in the same setting: the result for `CCCCCCCC(C)=O` reads “inactive”; that for `O=C1Cc2ccccc2O1`, “inactive”; that for `CCCC(=O)C(C)=O`, “inactive”.
Same read-out and setting: the result for `CC(=O)OCC=C(C)C` reads “inactive”; that for `CCCCCC=O`, “inactive”; that for `CC(=O)Oc1ccccc1`, “inactive”.
With `COc1cc(C(=O)O)ccc1O`, the “odorant receptor agonist call” value was “inactive”.
Still for that read-out and setting: the result for `CCCCCC(=O)CC` reads “inactive”.
Same read-out and setting: the result for `CCCCCCCCCS` reads “active”.
The same measure, in the same setting: in the case of `CCCCCCO` it was “inactive”; in that of `CCOC(=O)C(C)C`, “inactive”; in that of `c1ccccc1`, “inactive”.
Turning to `CCCCCCOC(C)=O`, the “odorant receptor agonist call” value is “inactive”.
Consider `CCC(=O)O`, for which the “odorant receptor agonist call” value was “inactive”.
`CCCCCCCCS`: the “odorant receptor agonist call” value was “inactive”.
The same measure, in the same setting: the result for `C=C(C)C1CCC(C)C(=O)C1` (centres undefined) reads “inactive”; that for `O=C(c1ccccc1)c1ccccc1`, “inactive”; that for `CCCCC(=O)CC`, “inactive”.
On the same count and under the same terms, the result for `CCCCC(C)=O` reads “inactive”.
Still for that read-out and setting: in the case of `CCCCCCCCCC(=O)[O-].[H+]` it was “inactive”; in that of `CCCCOC=O`, “inactive”; in that of `CCCCCCCCCCO`, “active”.
As for `CCCCCCCCO`, the “odorant receptor agonist call” value was “active”.
Still for that read-out and setting: the result for `CCCCCC1=C(C)CCC1=O` reads “inactive”.
Still for that read-out and setting: the result for `C=CCOC(=O)CCCCCC` reads “inactive”.
Still for that read-out and setting: in the case of `CCCCCCCO` it was “active”; in that of `CC(C)=CCCC(C)=CCO`, “inactive”; in that of `CCC(=O)C(=O)CC`, “inactive”.
